According to ChEMBL document CHEMBL1156517, “Targeting thyroid hormone receptor-beta agonists to the liver reduces cholesterol and triglycerides and improves the therapeutic index” (Proc Natl Acad Sci U S A, 2007):
Activity calls are given as the source filed them. The calls are words filed in the database; no cut-off is given here.

Legend:
[1] = tested on: Rattus norvegicus; assay: Toxicity in Sprague-Dawley rat assessed as suppression of thyroid hormone axis measured by decrease in free 3,5,3',5'-triiodo-L-thyronine level at 1 mg/kg, po after 7 weeks; format: organism-based; set-up: dose 1 mg/kg, route oral; conditions: in vivo, 1176 h
Summary of the method: (§1)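 Male SD rats (n = 5–6 per group; baseline group n = 8) given vehicle (0.5% CMC/1% Lutrol F68) or drug orally once daily. One group per cohort weighed and killed by decapitation without anesthesia after 1, 2, 4 and 7 weeks. Trunk-blood serum assayed for total/free T3 and T4; TSH by [125I] radioimmunoassay with magnetic separation. Pituitary TSHβ mRNA also measured.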

[2] = tested on: Rattus norvegicus; assay: Toxicity in Sprague-Dawley rat assessed as suppression of thyroid hormone axis measured by decrease in serum TSH level at 1 mg/kg, po after 7 weeks; format: organism-based; set-up: dose 1 mg/kg, route oral; conditions: in vivo, 1176 h; summary of the method: as §1
[3] = tested on: Rattus norvegicus; assay: Toxicity in Sprague-Dawley rat assessed as suppression of thyroid hormone axis measured by decrease in TSH-beta mRNA level at 1 mg/kg, po after 7 weeks; format: organism-based; set-up: dose 1 mg/kg, route oral; conditions: in vivo, 1176 h; summary of the method: as §1
[4] = tested on: Mus musculus; assay: Decrease in cholesterol level in wild-type C57BL/6 mouse at 5 mg/kg/day once daily for 7 days; format: functional, organism-based
[5] = tested on: Mus musculus; assay: Decrease in liver triglyceride level in po dosed diet-induced obese C57BL/6 mouse after 14 days; format: functional; set-up: scale not given: the % may be the effect or the level left
Summary of the method: (§2)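 DIO mice were male C57BL/6 fed a 60%-fat (by kcal) diet from about 4 weeks of age for about 170 days. They were grouped (n = 8) to match cholesterol and body weight. Dosing was oral, once daily for 2 weeks, in 0.5% CMC/1% Lutrol F68. At kill, blood was taken by cardiac puncture for plasma TGs. The liver was removed and weighed, and hepatic TGs were measured.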

[6] = tested on: Mus musculus; assay: Decrease in cholesterol level in LDLR deficient C57BL/6 mouse at 0.5 mg/kg/day once daily for 7 days; format: functional, organism-based
[7] = tested on: Mus musculus; assay: Decrease in cholesterol level in LDLR deficient C57BL/6 mouse at 5 mg/kg/day once daily for 7 days; format: functional, organism-based
[8] = tested on: Mus musculus; assay: Decrease in liver weight in po dosed diet-induced obese C57BL/6 mouse after 14 days; format: functional; set-up: scale not given: the % may be the effect or the level left; summary of the method: as §2
[9] = tested on: Mus musculus; assay: Decrease in body weight in diet-induced obese C57BL/6 mouse at 0.03 mg/kg, po; format: functional; set-up: scale not given: the % may be the effect or the level left
[10] = tested on: Mus musculus; assay: Decrease in cholesterol level in wild-type C57BL/6 mouse at 0.5 mg/kg/day once daily for 7 days; format: functional, organism-based
[11] = tested on: Mus musculus; assay: Reduction in plasma cholesterol level in po dosed diet-induced obese C57BL/6 mouse after 2 weeks; format: functional; set-up: scale not given: the % may be the effect or the level left
Summary of the method: (§3)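 Male C57BL/6 mice, about 4 weeks old, fed a high-fat diet (60% kcal fat) for about 170 days. Assigned to groups (n = 8) matched for cholesterol and body weight. Dosed orally once daily in 0.5% CMC/1% Lutrol F68 for 2 weeks. Baseline blood taken by tail nick. At end, cardiac-puncture blood used for cholesterol, TGs, glucose and thyroid hormones; liver weighed and hepatic TGs measured.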

[12] = tested on: Rattus norvegicus; assay: Toxic cardiac effect on Sprague-Dawley rat assessed as increase in heart rate at >= 1 mg/kg/day, po for 7 days; format: toxicity, organism-based; set-up: route oral; conditions: in vivo, 168 h
Summary of the method: (§4)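 Male SD rats (n = 6 per group) dosed daily by oral gavage for 7 days; vehicle group included. On day 7, rats anesthetized with isoflurane; catheter-tip transducer inserted into left ventricle via right carotid artery. LV pressure, LV dP/dt and heart rate (lead I ECG) recorded digitally. Systolic/diastolic aortic pressure taken by retracting catheter into proximal aorta.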

[13] = tested on: Rattus norvegicus; assay: Toxic cardiac effect on Sprague-Dawley rat assessed as increase in first derivative of left ventricular pressure at >= 1 mg/kg/day, po for 7 days; format: toxicity, organism-based, Heart left ventricle; set-up: route oral; conditions: in vivo, 168 h; summary of the method: as §4
[14] = tested on: Rattus norvegicus; assay: Toxic cardiac effect on Sprague-Dawley rat assessed as increase in systolic aortic pressure at >= 1 mg/kg/day, po for 7 days; format: toxicity, organism-based; set-up: route oral; conditions: in vivo, 168 h; summary of the method: as §4
[15] = tested on: Rattus norvegicus; assay: Toxic cardiac effect in Sprague-Dawley rat assessed as increase in heart rate at 1 mg/kg/day, po; format: toxicity, organism-based; set-up: route oral; conditions: in vivo; summary of the method: as §4
[16] = tested on: Rattus norvegicus; assay: Toxic cardiac effect in Sprague-Dawley rat assessed as increase in first derivative of left ventricular pressure at 1 mg/kg/day, po; format: toxicity, organism-based, Heart left ventricle; set-up: route oral; conditions: in vivo; summary of the method: as §4
[17] = tested on: Rattus norvegicus; assay: Toxic cardiac effect in Sprague-Dawley rat assessed as increase in heart weight at 1 mg/kg/day, po; format: toxicity, organism-based; set-up: route oral; conditions: in vivo
[18] = tested on: Rattus norvegicus; assay: Toxic cardiac effect on Sprague-Dawley rat assessed as decrease in body weight gain at 1 mg/kg/day, po; format: toxicity, organism-based; set-up: route oral; scale not given: the % may be the effect or the level left; conditions: in vivo
[19] = tested on: Rattus norvegicus; assay: Toxicity in Sprague-Dawley rat assessed as suppression of thyroid hormone axis measured by decrease in total 3,5,3',5'-tetraiodo-L-thyronine level at 0.1 mg/kg, po after 7 weeks; format: organism-based; set-up: dose 0.1 mg/kg, route oral; conditions: in vivo, 1176 h
[20] = tested on: Rattus norvegicus; assay: Toxicity in Sprague-Dawley rat assessed as suppression of thyroid hormone axis measured by decrease in free 3,5,3',5'-tetraiodo-L-thyronine level at 0.1 mg/kg, po after 7 weeks; format: organism-based; set-up: dose 0.1 mg/kg, route oral; conditions: in vivo, 1176 h; summary of the method: as §1
[21] = tested on: Rattus norvegicus; assay: Toxicity in Sprague-Dawley rat assessed as suppression of thyroid hormone axis measured by decrease in total […]-L-thyronine level at 0.1 mg/kg, po after 7 weeks; format: organism-based; set-up: dose 0.1 mg/kg, route oral; conditions: in vivo, 1176 h
[22] = tested on: Rattus norvegicus; assay: Toxicity in Sprague-Dawley rat assessed as suppression of thyroid hormone axis measured by decrease in free 3,5,3',5'-triiodo-L-thyronine level at 0.1 mg/kg, po after 7 weeks; format: organism-based; set-up: dose 0.1 mg/kg, route oral; conditions: in vivo, 1176 h; summary of the method: as §1
[23] = tested on: Rattus norvegicus; assay: Toxicity in Sprague-Dawley rat assessed as suppression of thyroid hormone axis measured by decrease in serum TSH level at 0.1 mg/kg, po after 7 weeks; format: organism-based; set-up: dose 0.1 mg/kg, route oral; conditions: in vivo, 1176 h; summary of the method: as §1
[24] = tested on: Rattus norvegicus; assay: Toxicity in Sprague-Dawley rat assessed as suppression of thyroid hormone axis measured by decrease in TSH-beta mRNA level at 0.1 mg/kg, po after 7 weeks; format: organism-based; set-up: dose 0.1 mg/kg, route oral; conditions: in vivo, 1176 h; summary of the method: as §1
[25] = tested on: Rattus norvegicus; assay: Toxicity in Sprague-Dawley rat assessed as suppression of thyroid hormone axis measured by decrease in total 3,5,3',5'-tetraiodo-L-thyronine level at 1 mg/kg, po after 7 weeks; format: organism-based; set-up: dose 1 mg/kg, route oral; conditions: in vivo, 1176 h
[26] = tested on: Rattus norvegicus; assay: Toxicity in Sprague-Dawley rat assessed as suppression of thyroid hormone axis measured by decrease in free 3,5,3',5'-tetraiodo-L-thyronine level at 1 mg/kg, po after 7 weeks; format: organism-based; set-up: dose 1 mg/kg, route oral; conditions: in vivo, 1176 h; summary of the method: as §1
[27] = tested on: Rattus norvegicus; assay: Toxicity in Sprague-Dawley rat assessed as suppression of thyroid hormone axis measured by assessed as decrease in total […]-L-thyronine level at 1 mg/kg, po after 7 weeks; format: organism-based; set-up: dose 1 mg/kg, route oral; conditions: in vivo, 1176 h; summary of the method: as §1
[28] = tested on: Mus musculus; assay: Effect on hepatic LDLR mRNA level in LDLR deficient C57BL/6 mouse at 0.5 mg/kg/day once daily for 7 days; format: functional
[29] = tested on: Mus musculus; assay: Effect on hepatic LDLR mRNA level in wild-type C57BL/6 mouse at 0.5 mg/kg/day once daily for 7 days; format: functional
[30] = tested on: Mus musculus; assay: Reduction in total 3,5,3',5'-tetraiodo-L-thyronine level in po dosed diet-induced obese C57BL/6 mouse; format: functional, organism-based; summary of the method: as §3
[31] = tested on: Mus musculus; assay: Reduction in total […]-L-thyronine level in po dosed diet-induced obese C57BL/6 mouse; format: functional, organism-based; summary of the method: as §3
[32] = tested on: Mus musculus; assay: Reduction in blood glucose level in po dosed diet-induced obese C57BL/6 mouse; format: functional, organism-based; summary of the method: as §3
[33] = tested on: Mus musculus; assay: Increase in heart weight in po dosed diet-induced obese C57BL/6 mouse; format: functional, organism-based
[34] = organism: Rattus norvegicus; assay: Reduction in plasma cholesterol level in cholesterol fed Sprague-Dawley rat; format: functional
[35] = tested on: Rattus norvegicus; assay: Effect on malic enzyme mRNA expression in po dosed Sprague-Dawley rat liver; format: functional, organism-based; conditions: TDE = time-dependent effect
Summary of the method: (§5)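 Killed 3, 8 and 24 h post-dose under 2.5% isoflurane. Pituitary and thyroid snap-frozen; liver, heart, soleus, spleen and kidney freeze-clamped. mRNA by quantitative real-time PCR, expressed as fold-change vs vehicle.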

[36] = tested on: Rattus norvegicus; assay: Effect on SREBP-1c mRNA expression in po dosed Sprague-Dawley rat liver; format: functional, organism-based; conditions: TDE = time-dependent effect
[37] = tested on: Rattus norvegicus; assay: Effect on LDLR mRNA expression in po dosed Sprague-Dawley rat liver; format: functional, organism-based; conditions: TDE = time-dependent effect
[38] = tested on: Rattus norvegicus; assay: Effect on type 1 iodothyronine deiodinase mRNA expression in po dosed Sprague-Dawley rat liver; format: functional, organism-based; conditions: TDE = time-dependent effect; summary of the method: as §5

Activity [35]: tde | Activity [38]: tde
Structure (SMILES): CC(C)c1cc(Oc2c(Cl)cc(CC(=O)O)cc2Cl)ccc1O
Activity [1]: Active | Activity [2]: Active | Activity [3]: Active | Activity [4]: Active | Activity [5]: 33% | Activity [6]: inactive | Activity [7]: inactive | Activity [8]: 33% | Activity [9]: 3% | Activity [10]: Active | Activity [11]: 67% | Activity [12]: Active | Activity [13]: Active | Activity [14]: Active | Activity [15]: Active | Activity [16]: Active | Activity [17]: Active | Activity [18]: 61% | Activity [19]: Active | Activity [20]: Active | Activity [21]: Active | Activity [22]: Active | Activity [23]: Active | Activity [24]: Active | Activity [25]: Active | Activity [26]: Active | Activity [27]: Active | Activity [28]: -10.6% | Activity [29]: -55.8% | Activity [30]: Active | Activity [31]: Active | Activity [32]: Active | Activity [33]: Active | ED50 [34]: 0.05 mg/kg | Activity [36]: tde | Activity [37]: tde
